Experimental data taken from ChEMBL document CHEMBL4765376, “Discovery of an Orally Available Diazabicyclooctane Inhibitor (ETX0282) of Class A, C, and D Serine β-Lactamases” (J Med Chem, 2020).
Values after ≈ are worked out from the molar mass of the structure shown. Active and inactive are the calls of the source. The calls are words filed in the database; no cut-off is given here.

Columns and labels:
[1] = Oral bioavailability in Sprague-Dawley rat at 10 mg/kg by LC/MS/MS analysis; format: ADME, organism-based; settings: in vivo
In short: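 Jugular vein-cannulated male Sprague Dawley rats (180–200 g, n = 3/route). Intravenous arm: active acid at 10 mg/kg in 0.9% saline, plasma sampled 0.08–8 h. Oral arm: prodrug at a dose equivalent to 10 mg/kg acid in 25:75 PEG 400/WFI, plasma sampled 0.25–24 h. Levels by LC/MS/MS; F = (AUCpo/AUCiv) × 100.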

[2] = Inhibition of beta lactamase OXA-48 in Klebsiella pneumoniae assessed as decrease in enzyme activity using nitrocefin as chromogenic substrate incubated for 10 mins by […] plate reader analysis
[3] = Inhibition of beta lactamase TEM-1 in Escherichia coli assessed as decrease in enzyme activity using nitrocefin as chromogenic substrate incubated for 10 mins by […] plate reader analysis
[4] = Inhibition of beta lactamase TEM-1 in Escherichia coli assessed as decrease in enzyme activity using nitrocefin as chromogenic substrate incubated for 60 mins by […] plate reader analysis
[5] = Inhibition of beta lactamase OXA-48 in Klebsiella pneumoniae assessed as decrease in enzyme activity using nitrocefin as chromogenic substrate incubated for 60 mins by absorbance plate reader analysis
[6] = Inhibition of beta lactamase AmpC in Pseudomonas aeruginosa assessed as decrease in enzyme activity using nitrocefin as chromogenic substrate incubated for 10 mins by […] plate reader analysis
Escherichia coli [7] = assay: Antibacterial activity against Escherichia coli ARC3627 assessed as reduction in bacterial growth by CLSI based broth dilution method; format: functional
In short: (§1)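 Broth microdilution in CAMHB following CLSI.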

Klebsiella pneumoniae [8] = assay: Antibacterial activity against Klebsiella pneumoniae ARC561 assessed as reduction in bacterial growth by CLSI based broth dilution method; format: functional; in short: as §1
Escherichia coli [9] = assay: Inhibition of beta-lactamase activity in Escherichia coli ARC3627 assessed as MIC for cefpodoxime antibacterial activity at 4 ug/ml by CLSI based broth dilution method (Rvb >64 ug/ml); settings: dose 4.0 µg/ml
Klebsiella pneumoniae [10] = assay: Inhibition of beta-lactamase activity in Klebsiella pneumoniae ARC561 assessed as MIC for cefpodoxime antibacterial activity at 4 ug/ml by CLSI based broth dilution method (reference value: 32 ug/ml); settings: dose 4.0 µg/ml
[11] = Inhibition of beta lactamase AmpC in Pseudomonas aeruginosa assessed as decrease in enzyme activity using nitrocefin as chromogenic substrate incubated for 60 mins by […] plate reader analysis

Structure (SMILES) | bioavailability [1] | IC50 [2] | IC50 [3] | IC50 [4] | IC50 [5] | IC50 [6] | MIC (Escherichia coli [7]) | MIC (Klebsiella pneumoniae [8]) | MIC (Escherichia coli [9]) | MIC (Klebsiella pneumoniae [10]) | IC50 [11]
CC1=C[C@@H]2CN(C(=O)N2O[C@H](F)C(=O)OC(C)OC(=O)OC(C)C)[C@@H]1C(N)=O (stereo not given in full) | 11% |  |  |  |  |  |  |  |  |  | 
NC(=O)[C@@H]1C(C2CC2)=C[C@@H]2CN1C(=O)N2OC(F)C(=O)O (single isomer, unassigned) |  | 17 nM | 18 nM | 24 nM | 5.2 nM | 290 nM | 32 µg/mL (≈ 107 µM) | > 32 µg/mL | 2 µg/mL (≈ 6.68 µM) | 2 µg/mL (≈ 6.68 µM) | 95 nM
CC1=C[C@@H](C(N)=O)N2C[C@@H]1N(O[C@@H](F)C(=O)OC(C)C)C2=O | 84% |  |  |  |  |  |  |  |  |  | 
CC1=C[C@@H]2CN(C(=O)N2O[C@H](F)C(=O)OC(C)C)[C@@H]1C(N)=O | 38% |  |  |  |  |  |  |  |  |  | 
CC1=C[C@@H]2CN(C(=O)N2O[C@@H](F)C(=O)O)[C@@H]1C(=O)NOCC1CC1 |  | 400 nM | 18 nM | 26 nM | 87 nM | 700 nM | > 32 µg/mL | > 32 µg/mL | 16 µg/mL (≈ 46.6 µM) | 4 µg/mL (≈ 11.7 µM) | 130 nM
CC1=C[C@@H]2CN(C(=O)N2O[C@@H](F)C(=O)O)[C@@H]1C(=O)NC1COC1 |  | 55 nM | 440 nM | 660 nM | 12 nM | 260 nM | 16 µg/mL (≈ 48.6 µM) | > 32 µg/mL | > 32 µg/mL | 4 µg/mL (≈ 12.1 µM) | 54 nM
CC1=C[C@@H]2CN(C(=O)N2O[C@H](F)C(=O)O)[C@@H]1C(N)=O |  | 71 nM | 0.73 nM | 1.4 nM | 15 nM | 41 nM | 2 µg/mL (≈ 7.32 µM) | 32 µg/mL (≈ 117 µM) | 0.06 µg/mL (≈ 0.22 µM) | 0.25 µg/mL (≈ 0.915 µM) | 11 nM
CC1=C[C@@H]2CN(C(=O)N2OC(C)(F)C(=O)O)[C@@H]1C(N)=O (stereo not given in full) |  | 89000 nM | 680 nM | 230 nM | 22000 nM | 1400 nM | > 32 µg/mL | > 32 µg/mL | 2 µg/mL (≈ 6.96 µM) | 2 µg/mL (≈ 6.96 µM) | 400 nM
CC1=C[C@@H](C(N)=O)N2C[C@@H]1N(O[C@H](F)C(=O)O)C2=O |  | 370 nM | 2.3 nM | 3.2 nM | 70 nM | 450 nM |  |  | < 0.06 µg/mL | 0.25 µg/mL (≈ 0.915 µM) | 140 nM
CC1=C[C@@H]2CN(C(=O)N2OS(=O)(=O)O)[C@@H]1C(N)=O |  | 24 nM |  |  | 5 nM | 8 nM | 0.25 µg/mL (≈ 0.902 µM) | 8 µg/mL (≈ 28.9 µM) | < 0.06 µg/mL | < 0.06 µg/mL | 5.8 nM
CC1=C[C@@H]2CN(C(=O)N2O[C@@H](F)C(=O)O)[C@@H]1C(=O)NCCNS(N)(=O)=O |  | 2000 nM | 55 nM | 83 nM | 420 nM | 53 nM | 2 µg/mL (≈ 5.06 µM) | > 32 µg/mL | < 0.06 µg/mL | 0.125 µg/mL (≈ 0.316 µM) | 14 nM
NC(=O)[C@@H]1CC[C@@H]2CN1C(=O)N2OS(=O)(=O)O [AVIBACTAM] |  |  |  |  |  |  | 32 µg/mL (≈ 121 µM) | > 32 µg/mL | 0.5 µg/mL (≈ 1.89 µM) | 1 µg/mL (≈ 3.77 µM) | 
CC1=C[C@@H]2CN(C(=O)N2OCC(=O)O)[C@@H]1C(N)=O |  | 150 nM | 1500 nM | 430 nM | 51 nM | 4100 nM | 32 µg/mL (≈ 125 µM) | > 32 µg/mL | 4 µg/mL (≈ 15.7 µM) | 2 µg/mL (≈ 7.84 µM) | 1200 nM
CCOC(=O)[C@@H](F)ON1C(=O)N2C[C@H]1C(C)=C[C@H]2C(N)=O | 75% |  |  |  |  |  |  |  |  |  | 
CCOC(=O)[C@H](F)ON1C(=O)N2C[C@H]1C(C)=C[C@H]2C(N)=O (racemic) | 71% |  |  |  |  |  |  |  |  |  | 
CC1=C[C@@H](C(N)=O)N2C[C@@H]1N(OCC(=O)O)C2=O |  | 66 nM | 340 nM | 150 nM | 530 nM | 14000 nM | 2 µg/mL (≈ 7.84 µM) | 32 µg/mL (≈ 125 µM) | < 0.06 µg/mL | 0.125 µg/mL (≈ 0.49 µM) | 4600 nM
CC1=C[C@@H]2CN(C(=O)N2O[C@@H](F)C(=O)O)[C@@H]1C(=O)NCCS(N)(=O)=O |  | 2200 nM | 48 nM | 57 nM | 410 nM | 22 nM | 4 µg/mL (≈ 10.5 µM) | > 32 µg/mL | < 0.06 µg/mL | 1 µg/mL (≈ 2.63 µM) | 4.1 nM
CCOC(=O)[C@@H](F)ON1C(=O)N2C[C@H]1C=C(C)[C@H]2C(N)=O | 45% |  |  |  |  |  |  |  |  |  | 
CC1=C[C@@H]2CN(C(=O)N2O[C@@H](F)C(=O)O)[C@@H]1C(N)=O |  | 63 nM | 13 nM | 19 nM | 15 nM | 180 nM | 8 µg/mL (≈ 29.3 µM) | > 32 µg/mL | 1 µg/mL (≈ 3.66 µM) | 2 µg/mL (≈ 7.32 µM) | 71 nM
CC1=C[C@@H](C(N)=O)N2C[C@@H]1N(O[C@@H](F)C(=O)O)C2=O (racemic) |  | 67 nM | 20 nM | 26 nM | 19 nM | 1300 nM |  | > 32 µg/mL | < 0.06 µg/mL | 0.06 µg/mL (≈ 0.22 µM) | 300 nM
CC1=C[C@@H]2CN(C(=O)N2O[C@@H](F)C(=O)O)[C@@H]1c1nnc(C(N)=O)o1 |  | 26 nM | 17 nM | 24 nM | 7.3 nM | 360 nM | 16 µg/mL (≈ 46.9 µM) | > 32 µg/mL | 2 µg/mL (≈ 5.86 µM) | 2 µg/mL (≈ 5.86 µM) | 180 nM
CC1=C[C@@H]2CN(C(=O)N2OC(F)(F)C(=O)O)[C@@H]1C(N)=O |  | 75 nM | 1.2 nM | 1.5 nM | 14 nM | 50 nM | inactive | inactive | inactive | inactive | 12 nM
